Assay results taken from ChEMBL document CHEMBL2346587, “Design, synthesis, and evaluation of a water-soluble antofine analogue with high antiproliferative and antitumor activity” (Bioorg Med Chem, 2013).
Activity calls are given as the source filed them. No cut-off for these calls is given here.

Tests used:
A549 [1] = test: Antitumor activity against paclitaxel-resistant human A549 cells xenografted in ip dosed athymic nu/nu BALB/c mouse assessed as inhibition of P-gp expression administered 35 days post-implantation 3 times a week by immunohistochemistry; format: functional, organism-based
How it was run: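 A549-Pa (paclitaxel-resistant) xenografts in female athymic BALB/c nu/nu mice, grown s.c. in right flank and treated i.p. three times weekly in 1% cremophore/PBS once tumours reached 95–100 mm3. Excised tumour sections incubated overnight at 4 °C with P-glycoprotein antibody, detected by HRP-polymer system, hematoxylin counterstain, viewed by microscopy.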

A549 [2] = test: human A549 cells assessed as morphological changes at 50 to 400 nM after 24 hrs by inverted phase-contrast microscopy
A549 [3] = test: Cytotoxicity against human paclitaxel-resistant A549 cells after 72 hrs by SRB assay; format: functional, cell-based; settings: A549, 72 h
How it was run: (§1)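 SRB growth assay: 5 × 10^3 cells/well exposed to a concentration series for 72 h; fixed in 10% TCA 30 min at 4 °C, stained with 0.4% SRB in 1% acetic acid 30 min, dye dissolved in 10 mM Tris pH 10.0, absorbance at 515 nm. Viability relative to vehicle control; IC50 by non-linear regression; at least three experiments. A549-Pa is a paclitaxel-resistant A549 subline.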

A549 [4] = test: Antitumor activity against paclitaxel-resistant human A549 cells xenografted in athymic nu/nu BALB/c mouse assessed as inhibition of Ki-67 expression at 5 to 10 mg/kg, ip administered 35 days post-implantation 3 times a week by immunohistochemistry; format: functional, organism-based
How it was run: (§2)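 Female athymic BALB/c nu/nu mice, six weeks old; 2 × 10^6 A549 or A549-Pa cells in 0.1 mL RPMI injected s.c. into right flank on day 0. Dosing began at 95–100 mm3 tumour volume: drug in 1% cremophore in PBS given i.p. three times weekly; controls got vehicle; five mice/group. Tumour volume tracked every 3–5 days; tumours excised and weighed at end; sections immunostained for Ki-67.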

A549 [5] = test: Cell cycle arrest in human A549 cells assessed as accumulation at S phase at 400 nM after 24 hrs by flow cytometry (reference value: 13.38 %); format: functional
A549 [6] = test: Cytotoxicity against human A549 cells after 72 hrs by SRB assay; format: functional, cell-based; settings: A549, 72 h; how it was run: as §1
A549 [7] = test: Cell cycle arrest in human A549 cells assessed as accumulation at G0/G1 phase at 400 nM after 24 hrs by flow cytometry (reference value: 62.38 %); format: functional
[8] = target: T1, ATP-dependent translocase ABCB1 (Homo sapiens, UniProt P08183); test: Inhibition of P-gp activity in paclitaxel-resistant human A549 cells potentiation of 2.5 uM paclitaxel-induced cytotoxicity at 0.05 uM by SRB assay; format: cell-based; settings: a549, 0.05 µM
T1 sequence (P08183 whole entry): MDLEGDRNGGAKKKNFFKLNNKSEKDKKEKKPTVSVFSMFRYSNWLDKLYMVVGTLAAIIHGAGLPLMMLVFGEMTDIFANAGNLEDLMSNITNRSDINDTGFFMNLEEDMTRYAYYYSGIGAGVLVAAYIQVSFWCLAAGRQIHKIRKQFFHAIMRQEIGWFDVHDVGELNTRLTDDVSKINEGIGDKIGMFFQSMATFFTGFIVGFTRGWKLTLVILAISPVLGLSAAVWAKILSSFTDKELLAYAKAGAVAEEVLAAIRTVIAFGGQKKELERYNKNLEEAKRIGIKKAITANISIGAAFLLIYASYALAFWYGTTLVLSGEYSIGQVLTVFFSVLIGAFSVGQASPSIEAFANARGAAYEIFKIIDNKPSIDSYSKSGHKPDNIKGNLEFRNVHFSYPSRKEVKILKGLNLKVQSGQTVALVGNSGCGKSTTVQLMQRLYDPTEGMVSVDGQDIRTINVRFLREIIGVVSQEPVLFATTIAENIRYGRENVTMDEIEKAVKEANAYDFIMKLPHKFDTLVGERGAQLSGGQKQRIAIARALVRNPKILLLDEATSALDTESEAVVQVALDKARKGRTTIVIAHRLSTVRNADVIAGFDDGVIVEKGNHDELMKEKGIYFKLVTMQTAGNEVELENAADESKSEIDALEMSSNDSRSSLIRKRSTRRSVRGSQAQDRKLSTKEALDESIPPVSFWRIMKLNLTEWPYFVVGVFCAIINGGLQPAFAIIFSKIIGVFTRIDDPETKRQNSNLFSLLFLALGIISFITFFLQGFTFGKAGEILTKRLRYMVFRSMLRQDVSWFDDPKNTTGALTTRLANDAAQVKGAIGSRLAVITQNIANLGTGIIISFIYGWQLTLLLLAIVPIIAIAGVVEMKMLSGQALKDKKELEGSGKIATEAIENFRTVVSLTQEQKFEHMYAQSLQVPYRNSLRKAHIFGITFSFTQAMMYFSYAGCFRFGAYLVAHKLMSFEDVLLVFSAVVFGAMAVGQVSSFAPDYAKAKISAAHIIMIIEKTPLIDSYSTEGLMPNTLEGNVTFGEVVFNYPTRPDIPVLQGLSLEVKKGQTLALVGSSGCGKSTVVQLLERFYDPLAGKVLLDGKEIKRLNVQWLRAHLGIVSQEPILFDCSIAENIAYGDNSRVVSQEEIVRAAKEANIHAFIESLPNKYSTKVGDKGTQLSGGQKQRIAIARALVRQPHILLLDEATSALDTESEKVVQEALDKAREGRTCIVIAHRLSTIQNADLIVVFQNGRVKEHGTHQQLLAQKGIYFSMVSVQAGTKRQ
How it was run: (§3)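 A549-Pa cells plated at 5 × 10^4 cells/well and co-treated for 48 h with the compound (0–200 nM) plus paclitaxel or gefitinib; growth inhibition by SRB assay. Combination index computed at the 50% inhibition level as CI = D1/(Dx)1 + D2/(Dx)2, comparing combined versus single-agent concentrations.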

A549 [9] = test: Inhibition of AKT/c-myc signaling in human A549 cells assessed as reduction in CDK4 protein expression at 50 to 400 nM after 24 hrs by Western blot analysis; format: cell-based
How it was run: (§4)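 A549 cells plated at 3 × 10^5 per 60 mm dish, grown 24 h, then exposed to a concentration series for 24 h. Lysed in boiling SDS sample buffer with NaF and orthovanadate; protein by BCA; 25–50 µg run on 8–15% SDS-PAGE, transferred to PVDF, blocked in 5% milk/PBST, primary antibodies overnight at 4 °C, secondary 1–2 h, ECL detection.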

[10] = target: T1, ATP-dependent translocase ABCB1; test: Inhibition of P-gp activity in human paclitaxel-resistant A549 cells potentiation of 5 uM paclitaxel-induced cytotoxicity at 0.1 uM by SRB assay; format: cell-based; settings: a549, 0.1 µM; how it was run: as §3
A549 [11] = test: Inhibition of AKT-mediated mTOR phosphorylation at Ser2448 residue in human A549 cells at 50 to 400 nM after 24 hrs by Western blot analysis; format: cell-based; how it was run: as §4
HCT-15 = test: Cytotoxicity against human HCT15 cells after 72 hrs by SRB assay; format: functional, cell-based; settings: HCT-15, 72 h; how it was run: as §1
A549 [12] = test: Inhibition of AKT/c-myc signaling in human A549 cells assessed as reduction in phospho-Rb level at 50 to 400 nM after 24 hrs by Western blot analysis; format: cell-based; how it was run: as §4
A549 [13] = test: Cell cycle arrest in human A549 cells assessed as accumulation at S phase at 50 nM after 24 hrs by flow cytometry (reference value: 13.38 %); format: functional
A549 [14] = test: Cell cycle arrest in human A549 cells assessed as accumulation at G0/G1 phase at 50 nM after 24 hrs by flow cytometry (reference value: 62.38 %); format: functional
[15] = target: TCF4/beta-catenin (Homo sapiens) (UniProt P35222+Q9NQB0); test: Inhibition of transcription activity of […]/TCF4 (unknown origin) expressed in HEK293 cells after 24 hrs by luciferase reporter gene assay; format: cell-based
How it was run: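 HEK293 cells were co-transfected for 24 h with 100 ng TOPflash β-catenin/Tcf reporter and 5 ng pRL-SV40. Graded compound concentrations were then added for 24 h. Firefly activity was read with a dual-luciferase system and normalized to Renilla. Significance was tested against DMSO control.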

A549 [16] = test: Cell cycle arrest in human A549 cells assessed as accumulation at sub-G1 phase at 100 nM after 24 hrs by flow cytometry (reference value: 1.40 %); format: functional
A549 [17] = test: Antitumor activity against human A549 cells xenografted in athymic nu/nu BALB/c mouse assessed as inhibition of Ki-67 expression at 5 to 10 mg/kg, ip administered 35 days post-implantation 3 times a week by immunohistochemistry; format: functional, organism-based; how it was run: as §2
[18] = target: T1, ATP-dependent translocase ABCB1; test: Inhibition of P-gp activity in human paclitaxel-resistant A549 cells potentiation of 5 uM gefitinib-induced cytotoxicity at 0.1 uM by SRB assay; format: cell-based; settings: a549, 0.1 µM; how it was run: as §3
Mus musculus = test: Toxicity in paclitaxel-resistant human A549 cells xenografted athymic nu/nu BALB/c mouse assessed as body weight change at 5 to 10 mg/kg, ip administered 3 times a week; format: organism-based; design: dose 5-10 mg/kg, route intraperitoneal; settings: in vivo
How it was run: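 Six-week-old female BALB/c nu/nu mice received 2 × 10^6 A549-Pa cells in 0.1 mL RPMI subcutaneously in the right flank. Dosing began at 95–100 mm3 tumor volume, with five mice per group randomized. Compound in 1% cremophore/PBS was given intraperitoneally three times weekly; controls received equal vehicle volume. Body weight and overt toxicity were monitored.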

A549 [19] = test: Inhibition of AKT phosphorylation at T308 residue in human A549 cells at 50 to 400 nM after 24 hrs by Western blot analysis; format: cell-based; how it was run: as §4
A549 [20] = test: Antitumor activity against paclitaxel-resistant human A549 cells xenografted in athymic nu/nu BALB/c mouse assessed as inhibition of tumor growth at 5 mg/kg, ip administered 35 days post-implantation 3 times a week relative to control; format: functional; settings: 840 h, route intraperitoneal, read-out: TGI; how it was run: as §2
[21] = target: T1, ATP-dependent translocase ABCB1; test: Inhibition of P-gp activity in human paclitaxel-resistant A549 cells assessed as rhodamine 123 accumulation at 50 nM after 72 hrs by FACS analysis (reference value: 14.4 %); format: cell-based; design: scale not given: the % may be the effect or the level left; settings: a549, 72 h, 0.05 µM

For `COc1ccc2c3c(c4cc(OC)c(OC)cc4c2c1)C[C@@]1(CO)CCCN1C3`, the inhibition (A549 [1]) was “Dose-dependent effect”, the Activity (A549 [2]) was “Active” and the IC50 (A549 [3]) was 200 nM. For the same compound, the inhibition (A549 [4]) was “Active”, the Activity (A549 [5]) was 11.37% and the IC50 (A549 [6]) was 120 nM. The Activity (A549 [7]) was 67.01%, the “fractional inhibitory concentration index (FICI)” value [8] was 0.242 and the inhibition (A549 [9]) was “Active”. For the same compound, the “fractional inhibitory concentration index (FICI)” value [10] was 0.391, the inhibition (A549 [11]) was “Active” and the IC50 (HCT-15) was 160 nM. For the same compound, the inhibition (A549 [12]) was “Active”, the Activity (A549 [13]) was 12.08% and the Activity (A549 [14]) was 66.07%. For the same compound, the inhibition [15] was “Dose-dependent effect”, the Activity (A549 [16]) was 2.31% and the inhibition (A549 [17]) was “Active”. For the same compound, the “fractional inhibitory concentration index (FICI)” value [18] was 0.523, the Activity (Mus musculus) was “Non-toxic” and the inhibition (A549 [19]) was “Active”. The inhibition in vivo at 5 mg/kg (A549 [20]) was 38.4% and the Activity [21] was 28.7%.
